A short description of experiment [1]: Growth inhibition of human NCI60 cells. The experiment is classed as functional. In a few lines: (§1)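 NCI-60 cell lines grown in RPMI 1640 with 5% FBS and 2 mM L-glutamine, plated at 5,000–40,000 cells/well and preincubated 24 h. Time-zero plates were TCA-fixed. Drug was given at five concentrations (10-fold or ½-log dilutions from DMSO stock) for 48 h at 37°C. Cells were TCA-fixed, stained with SRB, and read at 515 nm. GI50 is where [(Ti−Tz)/(C−Tz)]×100 = 50.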

Another experiment relates to A498. Kind of experiment: Growth inhibition of human A498 cells. The experiment is classed as functional. In a few lines:
as §1

A further experiment relates to UO-31. Kind of experiment: Growth inhibition of human UO31 cells. The class given is functional. In a few lines: (§2)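 NCI-60 panel SRB assay. Cells in RPMI 1640 with 5% FBS and 2 mM L-glutamine, plated at 5,000-40,000 cells/well and grown 24 h before dosing; time-zero plates TCA-fixed. Five concentrations (10-fold or ½ log dilutions, from DMSO stock) applied for 48 h at 37°C. TCA fixation (16% final for suspension cells), SRB stain, absorbance 515 nm; GI50 from net protein increase versus control.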

Another experiment concerns OVCAR-3. The experiment is described as follows: Growth inhibition of human OVCAR3 cells. The experiment is classed as functional. In short, it runs like this: as §1
For a further experiment, the system named is DU-145. Kind of experiment: Growth inhibition of human DU145 cells. The class given is functional. In a few lines: as §1
The subject of the next experiment is SN12C. Kind of experiment: Growth inhibition of human SN12C cells. The experiment is classed as functional. In short, it runs like this: as §2
For the next experiment, the system named is CAKI-1. Kind of experiment: Growth inhibition of human Caki1 cells. The experiment is classed as functional. In short, it runs like this: as §1
For another experiment, the system named is TK-10. Kind of experiment: Growth inhibition of human TK10 cells. The experiment is classed as functional. In short, it runs like this:
as §2

In experiment [2] the test system is NCI-H460. Kind of experiment: Cytotoxicity against human NCI-H460 cells assessed as cell death at 50 nM after 12 hrs by Hoechst-33342 staining and propidium iodide staining. The experiment is classed as functional, cell-based. As to conditions: NCI-H460, 12 h. In a few lines:
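NCI-H460 cells were seeded at 50,000 cells/well for 12 h, then exposed 12 h in serum-free medium (DMSO <0.1%). Cells were stained with Hoechst 33342 (10 µg/ml) and propidium iodide (20 µg/ml) for 30 min at 37°C. Condensed or fragmented nuclei were scored by fluorescence microscopy, and apoptotic index = apoptotic/total nuclei ×100. Duplicate wells, ≥3 runs (N = 6).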

Another experiment deals with HCT-116. The experiment is described as follows: Growth inhibition of human HCT116 cells. The experiment is classed as functional. In short, it runs like this: as §1
In another experiment the test system is ACHN. The experiment is described as follows: Growth inhibition of human ACHN cells. The class given is functional. In short, it runs like this: as §1
For the next experiment, the system named is MOLT-4. The experiment is described as follows: Growth inhibition of human MOLT4 cells. The experiment is classed as functional. In a few lines:
as §1

In experiment [3] the test system is NCI-H460. Kind of experiment: Growth inhibition of human NCI-H460 cells after 48 hrs by MTT assay. The experiment is classed as functional. As to conditions: NCI-H460, 48 h. In a few lines:
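NCI-H460 cells in RPMI 1640 with 10% FBS were seeded at 10,000 cells/well for 12 h. Drug was diluted 1000× from DMSO into 1% FBS medium (DMSO <0.1%). Time-course runs used 50 nM; dose–response runs used 48 h exposure. Viability was read by MTT (4 h), with formazan dissolved in DMSO for 45 min and read at 562 nm. Triplicate wells, ≥3 runs (N = 9), two-way ANOVA.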

For experiment [4], the system named is NCI-H460. The experiment is described as follows: Induction of apoptosis human NCI-H460 cells assessed as cellular degradation at 50 nM after 12 hrs by Hoechst-33342 staining. The class given is functional. In short, it runs like this:
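NCI-H460 seeded 50,000 cells/well for 12 h, then exposed 12 h in serum-free medium (DMSO <0.1%). Stained 30 min at 37°C with 10 µg/ml Hoechst 33342 plus 20 µg/ml propidium iodide. Condensed or fragmented nuclei scored by fluorescence microscopy; apoptotic index = apoptotic/total nuclei ×100. 2 replicate wells, ≥3 runs (N = 6).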

The subject of another experiment is OVCAR-8. Kind of experiment: Growth inhibition of human OVCAR8 cells. The experiment is classed as functional. In short, it runs like this:
as §1

The test system of a further experiment is 786-0. Kind of experiment: Growth inhibition of human 786-0 cells. The experiment is classed as functional. In short, it runs like this:
as §1

Another experiment relates to RXF 393. Kind of experiment: Growth inhibition of human RXF393 cells. The class given is functional. In short, it runs like this: as §1
In experiment [5] the test system is NCI-H460. The experiment is described as follows: Growth inhibition of human NCI-H460 cells. The experiment is classed as functional. In short, it runs like this: as §1
Another experiment deals with A549. The experiment is described as follows: Growth inhibition of human A549 cells. The class given is functional. In short, it runs like this: as §1

Structures are written as SMILES. Calls of active or inactive are those of the source. No cut-off for these calls is given here.

The GI50 is the concentration giving 50% growth inhibition. The low end stands for greater sensitivity of the cells, the high end for lower sensitivity of the cells. Turning to `C[C@@H]1O[C@H](O[C@H]2CC[C@@]3(C)[C@H](CC[C@@H]4[C@@H]3CC[C@]3(C)[C@@H](C5=CC(=O)OC5)CC[C@]43O)C2)C[C@@H](O)[C@H]1O`, the GI50 in [1] is more than 0.05 µM.

As to `C[C@H]1O[C@@H](O[C@H]2[C@@H](O)C[C@H](O[C@H]3CC[C@@]4(C)[C@H](CC[C@@H]5[C@@H]4CC[C@]4(C)[C@@H](C6=CC(=O)OC6)CC[C@]54O)C3)O[C@@H]2C)C[C@H](O)[C@@H]1O`, in experiment [1], halving of growth (GI50) required 0.05 µM.

For the molecule `C[C@@H]1O[C@H](O[C@H]2CC[C@@]3(C)[C@H](CC[C@@H]4[C@@H]3CC[C@]3(C)[C@@H](C5=CC(=O)OC5)CC[C@]43O)C2)C[C@H](O)[C@H]1O`, it took 0.001 µM to inhibit growth in experiment [1] by half (GI50).

A word on the IC50: it is the concentration that inhibits the measured activity by half. Turning to `C[C@H]1O[C@@H](O[C@H]2CC[C@@]3(C)[C@H](CC[C@@H]4[C@@H]3CC[C@]3(C)[C@@H](C5=CC(=O)OC5)CC[C@]43O)C2)C[C@H](O)[C@@H]1O`, the “growth inhibition (GI)” value in the experiment on A498, in the experiment with UO-31, in the experiment with OVCAR-3, in the experiment on DU-145, in the experiment with SN12C and with CAKI-1 was “Active” in each case. The “growth inhibition (GI)” value with TK-10, in the experiment with HCT-116, in the experiment on ACHN, in the experiment with MOLT-4, in the experiment with OVCAR-8 and in the experiment with 786-0 was “Active” in each case. For the same molecule, the “growth inhibition (GI)” value with RXF 393, in the experiment with NCI-H460 [5] and in the experiment on A549 was “Active” in each case. The IC50 in the experiment with NCI-H460 [2] worked out at 0.0748 µM. The GI50 in the experiment with NCI-H460 [3] came out at 0.0038 µM; in experiment [1], 0.025 µM. Moreover, the Activity in the experiment on NCI-H460 [4] is 28.8%.

Regarding `C[C@@H]1O[C@@H](O[C@H]2CC[C@@]3(C)[C@H](CC[C@@H]4[C@@H]3CC[C@]3(C)[C@@H](C5=CC(=O)OC5)CC[C@]43O)C2)C=C[C@H]1O`, the GI50 in [1] is 0.001 µM.

Molecule `C[C@H]1O[C@H](O[C@H]2CC[C@@]3(C)[C@H](CC[C@@H]4[C@@H]3CC[C@]3(C)[C@@H](C5=CC(=O)OC5)CC[C@]43O)C2)C=C[C@@H]1O` returned a GI50 in experiment [1] of 0.001 µM.

Molecule `C[C@H]1O[C@H](O[C@H]2CC[C@@]3(C)[C@H](CC[C@@H]4[C@@H]3CC[C@]3(C)[C@@H](C5=CC(=O)OC5)CC[C@]43O)C2)CC[C@@H]1O` displayed a GI50 in experiment [1] of 0.113 µM.

`C[C@@H]1O[C@@H](O[C@H]2CC[C@@]3(C)[C@H](CC[C@@H]4[C@@H]3CC[C@]3(C)[C@@H](C5=CC(=O)OC5)CC[C@]43O)C2)CC[C@H]1O` [RAMNODIGIN]: the “growth inhibition (GI)” value in the experiment on A498, in the experiment with UO-31, with OVCAR-3, with DU-145, in the experiment with SN12C and in the experiment with CAKI-1 was “Active” throughout. Also, the “growth inhibition (GI)” value in the experiment on TK-10, in the experiment on HCT-116, in the experiment with ACHN, in the experiment with MOLT-4, in the experiment with OVCAR-8 and in the experiment on 786-0 was “Active” each time. Further, the “growth inhibition (GI)” value in the experiment with RXF 393, with NCI-H460 [5] and in the experiment with A549 was “Active” in each case. Besides, the IC50 in the experiment on NCI-H460 [2] turned out to be 0.0557 µM. Also, the figures for the GI50 (in the experiment on NCI-H460 [3]; in experiment [1]) were 0.0022 µM and 0.012 µM, respectively. In addition, the Activity in the experiment on NCI-H460 [4] turned out to be 33%.

On to `C[C@H]1O[C@@H](O[C@H]2[C@@H](O)C[C@H](O[C@H]3[C@@H](O)C[C@H](O[C@H]4CC[C@@]5(C)[C@H](CC[C@@H]6[C@@H]5CC[C@]5(C)[C@@H](C7=CC(=O)OC7)CC[C@]65O)C4)O[C@@H]3C)O[C@@H]2C)C[C@H](O)[C@@H]1O` [DIGITOXIN], for which the IC50 with NCI-H460 [2] came to 0.357 µM. Further, halving of growth in the experiment with NCI-H460 [3] (GI50) required 0.0107 µM.

(Values after ChEMBL document CHEMBL1649102, “Stereochemical survey of digitoxin monosaccharides: new anticancer analogues with enhanced apoptotic activity and growth inhibitory effect on human non-small cell lung cancer cell” (ACS Med Chem Lett, 2011).)
